Experimental data taken from ChEMBL document CHEMBL1122076, “Synthesis of 2-(alkylamino)-5,6- and -6,7-dihydroxy-3,4-dihydroquinazolines and evaluation as potential dopamine agonists” (J Med Chem, 1982).
Active and inactive are the calls of the source. No cut-off for these calls is given here.

tested on: Canis familiaris; experiment: Evaluated for the percentage vasodilation in the renal artery produced by 3000 nmol administered intra-arterially.; type: functional, Canis lupus familiaris; settings: not given
Outline: (§1)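 Anesthetized dogs fitted with an electromagnetic flow probe on the renal artery; a bent 25-gauge needle was inserted proximally into the artery for dosing. Phenoxybenzamine, 5 mg/kg ia, was infused first. A dopamine dose-response curve (11.75, 47, 188 nmol/dog) was run, then rising doses of test agent up to 3000 nmol were injected intra-arterially, each in 0.2 mL.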

| SMILES | Vasodilation |
| --- | --- |
| CCCN(CCC)C1=NCc2cc(O)c(O)cc2N1 | 50% |
| NC1=NCc2cc(O)c(O)cc2N1 | 50% |
| CNC1=NCc2cc(O)c(O)cc2N1 | 50% |

tested on: Canis familiaris; experiment: Evaluated for the percentage vasodilation in the renal artery produced by 3000 nmol administered intra-arterially; NA is No Antagonistic activity; type: functional, organism-based; settings: Canis lupus familiaris; outline: as §1

| SMILES | Vasodilation |
| --- | --- |
| NC1=NCc2c(ccc(O)c2O)N1 | inactive |
| CN(C)C1=NCc2cc(O)c(O)cc2N1 | inactive |
| CN(C)C1CCc2c(ccc(O)c2O)C1 (stereo not given) | inactive |
| CNC1=NCc2c(ccc(O)c2O)N1 | inactive |
| CN(C)C1=NCc2c(ccc(O)c2O)N1 | inactive |
| NC1CCc2c(ccc(O)c2O)C1 (stereo not given) | inactive |
| CCCN(CCC)C1=NCc2c(ccc(O)c2O)N1 | inactive |

tested on: not listed separately; experiment: Evaluated for the pKa value.; type: physicochemical; settings: not given
Outline: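 Hydrochloride salt titrated to determine the pKa of the ammonium ion. Values for related analogues were estimated by extrapolating the pKa values of the corresponding dimethyl ethers.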

| pKa | SMILES |
| --- | --- |
| 11.1 | COc1cc2c(cc1OC)NC(N)=NC2 |
| 9.84 | NCCc1ccc(O)c(O)c1 [DOPAMINE] |
| 12 | NC1=NCc2cc(O)c(O)cc2N1 |

| SMILES | pKa |
| --- | --- |
| NC1CCc2cc(O)c(O)cc2C1 (stereo not given) | 9.84 |
| NC1CCc2c(ccc(O)c2O)C1 (stereo not given) | 9.84 |
